Results on one compound are retold here after ChEMBL document CHEMBL2424574, “Structure-activity relationships and pharmacophore model of a noncompetitive pyrazoline containing class of GluN2C/GluN2D selective antagonists” (J Med Chem, 2013).

By Papp is commonly meant the rate of passage across a membrane or cell layer, normalised by area and donor concentration. What is called inhibition is the percentage by which the read-out fell short of the control.

Data set [1] deals with Liver microsomes. Put plainly: Half life in human liver microsomes at 1 uM. Type of data set: ADME, Microsome. In outline:
(§1)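 Human liver microsomes 0.5 mg/mL in 100 mM potassium phosphate pH 7.4 with 5 mM MgCl2 and 1 μM test compound. Preincubated 3 min at 37 °C, then started with 1 mM NADPH, with a testosterone control in parallel. Sampled at 0, 10, 20, 30 and 60 min and quenched in cold acetonitrile/water with formic acid and internal standard. Percent remaining by LC-MS/MS (MRM) versus time 0. t1/2 = 0.693/k from the ln-remaining slope; CLint = k/protein concentration.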
A general note: Liver microsomes are vesicles of endoplasmic reticulum, rich in cytochrome P450 enzymes.

Data set [2] deals with Liver microsomes. Kind of data set: Intrinsic clearance in human liver microsomes measured per mg of protein at 1 uM by LC-MS/MS analysis. The data set is classed as ADME, Microsome. The essentials:
as §1

In data set [3] the test system is Liver microsomes. Kind of data set: Metabolic stability in human liver microsomes assessed as compound remaining at 1 uM after 60 mins by LC-MS/MS analysis. Type of data set: ADME, Microsome. Conditions: 1 h. The essentials:
as §1

Data set [4] concerns Liver microsomes. Put plainly: Metabolic stability in human liver microsomes assessed as compound remaining at 1 uM after 30 mins by LC-MS/MS analysis. The data set is classed as ADME, Microsome. Particulars: 0.5 h. In outline:
as §1

Data set [5] relates to Liver microsomes. Put plainly: Metabolic stability in human liver microsomes assessed as compound remaining at 1 uM after 20 mins by LC-MS/MS analysis. Type of data set: ADME, Microsome. In outline: as §1
Data set [6] has as its system Liver microsomes. Kind of data set: Metabolic stability in human liver microsomes assessed as compound remaining at 1 uM after 10 mins by LC-MS/MS analysis. The data set is classed as ADME, Microsome. In outline:
as §1

Data set [7] deals with MDCK. Put plainly: Permeability across basolateral to apical side in dog MDCK cells expressing MDR1 assessed as compound recovery at 5 uM after 120 mins by LC-MS/MS analysis. Particulars: 2 h. Type of data set: ADME, cell-based, Canis lupus familiaris. In outline:
(§2)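 MDR1-MDCK monolayers grown to confluence on collagen-coated polycarbonate membranes. Assay buffer was HBSS with 10 mM HEPES and 15 mM glucose, pH 7.4, and the receiver side also held 1% BSA. Monolayers were dosed apically (A-to-B) or basolaterally (B-to-A) at 5 μM, 37 °C, 5% CO2. Donor and receiver were sampled at 120 min, in duplicate, by LC-MS/MS (ESI). Papp and percent recovery were calculated from receiver/donor concentrations.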

In data set [8] the test system is MDCK. Kind of data set: Apparent permeability across basolateral to apical side in dog MDCK cells expressing MDR1 at 5 uM after 120 mins by LC-MS/MS analysis. Type of data set: ADME, cell-based, Canis lupus familiaris. Conditions: 2 h. The essentials: as §2
The subject of data set [9] is MDCK. Put plainly: Permeability across apical to basolateral side in dog MDCK cells expressing MDR1 assessed as compound recovery at 5 uM after 120 mins by LC-MS/MS analysis. The data set is classed as ADME, cell-based, Canis lupus familiaris. Conditions: 2 h. In outline: as §2
The subject of data set [10] is MDCK. Put plainly: Apparent permeability across apical to basolateral side in dog MDCK cells expressing MDR1 at 5 uM after 120 mins by LC-MS/MS analysis. Type of data set: ADME, cell-based, Canis lupus familiaris. Particulars: 2 h. In outline:
as §2

Data set [11] concerns the target Glutamate receptor ionotropic, NMDA 2D (Rattus norvegicus) (UniProt Q62645). Kind of data set: Negative allosteric modulation of recombinant rat GluN2D receptor expressed in Xenopus laevis oocytes at 100 uM by two-electrode voltage clamp method. The data set is classed as cell-based. Particulars: Oocyte. The essentials: (§3)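 Two-electrode voltage clamp of Xenopus oocytes expressing rat GluN1 with GluN2A, 2B, 2C or 2D. Holding potential −40 mV in recording solution (mM: 90 NaCl, 1 KCl, 0.5 BaCl2, 0.005 EDTA, 10 HEPES, pH 7.4, 23 °C). Compounds diluted from 20 mM DMSO stocks to 0.05–0.1% final DMSO. IC50 from a Hill fit to the averaged composite concentration–response curve, 5–24 oocytes from 2–4 frogs.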
A general note: Two-electrode voltage clamp is typically applied to oocytes expressing channels or transporters.

In data set [12] the target is Glutamate receptor ionotropic, NMDA 2C (Rattus norvegicus) (UniProt Q00961). Kind of data set: Negative allosteric modulation of recombinant rat GluN2C receptor expressed in Xenopus laevis oocytes at 100 uM by two-electrode voltage clamp method. The data set is classed as cell-based. Particulars: Oocyte. In outline:
as §3

In data set [13] the target is Glutamate receptor ionotropic, NMDA 2B (Rattus norvegicus) (UniProt Q00960). Put plainly: Negative allosteric modulation of recombinant rat GluN2B receptor expressed in Xenopus laevis oocytes at 100 uM by two-electrode voltage clamp method. Type of data set: cell-based. Particulars: Oocyte. In outline:
as §3

The target in data set [14] is Glutamate receptor ionotropic, NMDA 2A (Rattus norvegicus) (UniProt Q00959). Put plainly: Negative allosteric modulation of recombinant rat GluN2A receptor expressed in Xenopus laevis oocytes at 100 uM by two-electrode voltage clamp method. The data set is classed as cell-based. Conditions: Oocyte. In outline:
as §3

The structures appear in SMILES notation.

Sequence of Glutamate receptor ionotropic, NMDA 2A (Rattus norvegicus) (Q00959 23-1464 limits assumed): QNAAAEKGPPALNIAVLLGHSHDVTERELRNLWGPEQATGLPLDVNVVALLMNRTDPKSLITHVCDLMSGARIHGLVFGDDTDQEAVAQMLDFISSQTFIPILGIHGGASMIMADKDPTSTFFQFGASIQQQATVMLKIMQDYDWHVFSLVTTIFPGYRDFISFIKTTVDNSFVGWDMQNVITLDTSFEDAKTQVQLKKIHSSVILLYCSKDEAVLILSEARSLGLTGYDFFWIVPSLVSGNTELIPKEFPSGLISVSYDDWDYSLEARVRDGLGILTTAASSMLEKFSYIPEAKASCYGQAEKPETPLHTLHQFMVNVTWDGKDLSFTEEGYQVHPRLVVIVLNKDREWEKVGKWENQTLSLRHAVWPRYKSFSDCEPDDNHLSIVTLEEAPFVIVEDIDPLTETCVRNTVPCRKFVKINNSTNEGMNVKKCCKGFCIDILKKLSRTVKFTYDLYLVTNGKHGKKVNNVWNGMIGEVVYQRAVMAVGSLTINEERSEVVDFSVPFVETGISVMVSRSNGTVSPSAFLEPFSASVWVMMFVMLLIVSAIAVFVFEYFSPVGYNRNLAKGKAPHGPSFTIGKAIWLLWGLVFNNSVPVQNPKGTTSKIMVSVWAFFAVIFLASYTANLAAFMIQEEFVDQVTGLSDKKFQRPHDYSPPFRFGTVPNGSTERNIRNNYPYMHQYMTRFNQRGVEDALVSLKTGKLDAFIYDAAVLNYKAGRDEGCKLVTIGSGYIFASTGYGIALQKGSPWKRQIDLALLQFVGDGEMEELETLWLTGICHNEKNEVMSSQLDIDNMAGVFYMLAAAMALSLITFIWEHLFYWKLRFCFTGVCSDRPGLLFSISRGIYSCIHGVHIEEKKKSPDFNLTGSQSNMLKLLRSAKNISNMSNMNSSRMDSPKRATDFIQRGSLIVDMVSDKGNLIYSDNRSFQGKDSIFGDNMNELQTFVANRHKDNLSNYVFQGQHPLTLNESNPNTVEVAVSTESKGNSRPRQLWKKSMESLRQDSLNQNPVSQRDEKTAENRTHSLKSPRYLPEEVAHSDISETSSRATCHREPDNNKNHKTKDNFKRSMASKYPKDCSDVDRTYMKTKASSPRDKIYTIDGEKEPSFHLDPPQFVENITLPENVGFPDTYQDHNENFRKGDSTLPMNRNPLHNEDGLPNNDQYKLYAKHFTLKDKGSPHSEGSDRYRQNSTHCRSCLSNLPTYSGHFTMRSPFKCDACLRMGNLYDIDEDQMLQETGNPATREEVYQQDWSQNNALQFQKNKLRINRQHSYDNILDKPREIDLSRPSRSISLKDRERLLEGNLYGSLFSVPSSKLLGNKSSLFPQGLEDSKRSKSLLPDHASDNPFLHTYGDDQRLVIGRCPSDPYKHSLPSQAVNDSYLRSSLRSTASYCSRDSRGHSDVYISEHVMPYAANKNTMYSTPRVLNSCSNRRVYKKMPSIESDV
Sequence of Glutamate receptor ionotropic, NMDA 2D (Rattus norvegicus) (Q62645 whole entry): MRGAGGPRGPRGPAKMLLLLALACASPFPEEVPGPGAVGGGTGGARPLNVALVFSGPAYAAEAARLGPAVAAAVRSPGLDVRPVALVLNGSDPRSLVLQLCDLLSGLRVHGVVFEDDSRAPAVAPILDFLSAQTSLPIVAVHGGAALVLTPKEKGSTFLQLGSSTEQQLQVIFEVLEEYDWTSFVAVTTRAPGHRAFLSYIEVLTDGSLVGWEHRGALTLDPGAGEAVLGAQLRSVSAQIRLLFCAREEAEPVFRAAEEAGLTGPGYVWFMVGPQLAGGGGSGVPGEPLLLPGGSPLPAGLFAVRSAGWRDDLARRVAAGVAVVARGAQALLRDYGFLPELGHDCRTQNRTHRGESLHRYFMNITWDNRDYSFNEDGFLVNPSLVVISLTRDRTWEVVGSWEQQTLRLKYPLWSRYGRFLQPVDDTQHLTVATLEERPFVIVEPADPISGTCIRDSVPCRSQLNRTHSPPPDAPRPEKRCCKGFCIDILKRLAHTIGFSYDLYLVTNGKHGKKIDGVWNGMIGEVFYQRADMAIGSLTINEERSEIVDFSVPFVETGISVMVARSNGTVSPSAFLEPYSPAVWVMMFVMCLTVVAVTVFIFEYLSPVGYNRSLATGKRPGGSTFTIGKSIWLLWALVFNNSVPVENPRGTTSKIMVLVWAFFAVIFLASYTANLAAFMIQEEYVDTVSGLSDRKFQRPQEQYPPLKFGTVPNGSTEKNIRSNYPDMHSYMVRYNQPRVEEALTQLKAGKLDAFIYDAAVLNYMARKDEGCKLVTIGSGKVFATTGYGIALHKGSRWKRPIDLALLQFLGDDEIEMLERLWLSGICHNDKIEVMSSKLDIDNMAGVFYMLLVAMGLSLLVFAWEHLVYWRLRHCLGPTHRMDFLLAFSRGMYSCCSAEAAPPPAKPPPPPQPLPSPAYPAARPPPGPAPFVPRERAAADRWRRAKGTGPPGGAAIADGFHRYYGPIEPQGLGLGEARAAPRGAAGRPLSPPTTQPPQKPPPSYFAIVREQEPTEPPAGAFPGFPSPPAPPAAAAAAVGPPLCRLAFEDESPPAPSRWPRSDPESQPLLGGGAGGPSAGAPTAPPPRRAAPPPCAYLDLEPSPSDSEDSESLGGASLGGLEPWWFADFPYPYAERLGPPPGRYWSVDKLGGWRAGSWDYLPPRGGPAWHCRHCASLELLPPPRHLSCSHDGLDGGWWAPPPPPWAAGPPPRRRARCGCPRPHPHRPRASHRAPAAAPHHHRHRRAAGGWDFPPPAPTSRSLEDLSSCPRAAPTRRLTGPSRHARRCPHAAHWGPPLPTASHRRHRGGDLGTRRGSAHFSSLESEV
Sequence of Glutamate receptor ionotropic, NMDA 2B (Rattus norvegicus) (Q00960 27-1482 limits assumed): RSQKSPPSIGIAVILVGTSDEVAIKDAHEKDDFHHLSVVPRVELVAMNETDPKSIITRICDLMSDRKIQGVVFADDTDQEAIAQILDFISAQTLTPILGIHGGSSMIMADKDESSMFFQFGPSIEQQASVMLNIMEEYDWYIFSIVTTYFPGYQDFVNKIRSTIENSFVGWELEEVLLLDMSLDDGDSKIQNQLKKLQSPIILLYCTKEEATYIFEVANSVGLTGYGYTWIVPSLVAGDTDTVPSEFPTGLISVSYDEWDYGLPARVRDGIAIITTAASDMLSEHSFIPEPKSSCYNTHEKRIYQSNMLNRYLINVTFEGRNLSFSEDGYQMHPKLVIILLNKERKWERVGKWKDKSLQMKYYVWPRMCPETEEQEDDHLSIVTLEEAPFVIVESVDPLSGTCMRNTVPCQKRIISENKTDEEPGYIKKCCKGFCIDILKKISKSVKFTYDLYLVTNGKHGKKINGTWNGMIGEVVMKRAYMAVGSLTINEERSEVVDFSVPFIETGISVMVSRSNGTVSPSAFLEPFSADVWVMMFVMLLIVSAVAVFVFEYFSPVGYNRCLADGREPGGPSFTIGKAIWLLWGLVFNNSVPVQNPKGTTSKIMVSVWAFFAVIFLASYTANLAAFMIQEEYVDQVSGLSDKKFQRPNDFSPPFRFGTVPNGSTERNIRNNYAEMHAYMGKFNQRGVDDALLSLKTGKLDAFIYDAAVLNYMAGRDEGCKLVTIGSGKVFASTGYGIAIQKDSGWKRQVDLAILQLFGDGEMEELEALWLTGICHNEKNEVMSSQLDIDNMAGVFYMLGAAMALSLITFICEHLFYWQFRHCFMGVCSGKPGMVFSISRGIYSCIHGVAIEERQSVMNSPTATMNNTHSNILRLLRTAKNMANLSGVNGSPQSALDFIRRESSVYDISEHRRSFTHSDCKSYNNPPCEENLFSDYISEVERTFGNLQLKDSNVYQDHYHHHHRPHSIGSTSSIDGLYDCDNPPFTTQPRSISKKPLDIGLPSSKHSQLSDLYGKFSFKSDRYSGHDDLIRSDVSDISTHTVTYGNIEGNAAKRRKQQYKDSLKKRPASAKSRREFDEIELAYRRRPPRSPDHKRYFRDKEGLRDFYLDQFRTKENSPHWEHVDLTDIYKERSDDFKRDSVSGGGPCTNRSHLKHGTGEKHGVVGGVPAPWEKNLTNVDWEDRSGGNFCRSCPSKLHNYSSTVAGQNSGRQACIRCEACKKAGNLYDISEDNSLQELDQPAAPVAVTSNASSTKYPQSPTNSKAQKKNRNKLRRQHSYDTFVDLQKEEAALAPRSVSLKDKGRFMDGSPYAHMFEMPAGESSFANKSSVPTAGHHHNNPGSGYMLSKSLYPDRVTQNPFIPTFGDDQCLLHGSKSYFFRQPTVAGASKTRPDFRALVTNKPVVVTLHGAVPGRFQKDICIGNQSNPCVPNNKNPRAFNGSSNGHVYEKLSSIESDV

In turn, `O=C(CCCF)N1N=C(c2c(-c3ccc(Cl)cc3)c3ccccc3[nH]c2=O)CC1c1ccc(Cl)cc1` (centres undefined) came in with a t1/2 in the data set on Liver microsomes [1] of 35 min. In the data set on Liver microsomes [2], this compound gave a CLint of 40 µL/min/mg. In addition, the Stability in the data set with Liver microsomes [3] was 39%; in the data set on Liver microsomes [4] it was 49%; in the data set with Liver microsomes [5] it was 49%; with Liver microsomes [6], 67%. In addition, the figures for the Drug recovery with MDCK [7] and with MDCK [9] were 67% and 43%, respectively. Further, the apparent permeability coefficient (Papp) with MDCK [8] was 9.52 ×10⁻⁶ cm/s; with MDCK [10], 3.88 ×10⁻⁶ cm/s. For the same compound, the inhibition in data set [11], in data set [12], in data set [13] and in data set [14] was less than 30% throughout.
